The values below come from article PMC9073132 (Journal of Pharmaceutical Analysis, 2021).

The format of the data set is in vivo, Wistar rats. To be noted: for Detection in rat plasma samples over the sampling period (LC-MS/MS quantitation): concentrations lower than LLOQ. Summed up:
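Male Wistar rats (200 ± 20 g) were acclimated 7 days with food and water ad libitum. Crude extract, predissolved in 0.5% DMSO and dispersed in 5 mg/mL sodium carboxymethylcellulose, was given intragastrically at 200 mg/kg. Heparinized blood was taken on ice at 0–24 h (12 points) and spun; plasma was held at −20 °C. Plasma (100 μL) plus IS was extracted with ethyl acetate, then 14 bufadienolides quantified by UHPLC-MS/MS against LLOQ.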

The mark [1] stands for this setting: intragastric crude VB extract 200 mg/kg.
[2] abbreviates: male, Wistar, rat, plasma, po, 200 mg/kg.
[3] abbreviates: rat plasma, intragastric crude VB extract 200 mg/kg, n=4.

Like-named read-outs stand apart in the source and are kept apart here.

For `CC(=O)O[C@H]1C[C@]2(O)[C@@H]3CC[C@@H]4C[C@@H](O)CC[C@]4(C)[C@H]3CC[C@]2(C)[C@H]1c1ccc(=O)oc1` [CS15, bufotalin], the “Detection in rat plasma samples over the sampling period (LC-MS/MS quantitation)” value under setting [1] was “not detected”.

For the compound `C[C@]12CC[C@H](O)C[C@H]1CC[C@@H]1[C@@H]2CC[C@]2(C)[C@@H](c3ccc(=O)oc3)CC[C@]12O` [CS21, bufalin], under setting [2], the AUC(0-t) amounted to 17 ± 1.76 ng·h/mL, the Cmax worked out at 7.08 ± 1.85 ng/mL, the MRT last worked out at 1.48 ± 0.115 h and the time to peak (Tmax) was 0.396 ± 0.292 h. In addition, under setting [2], the half-life was 1.77 ± 0.821 h.

Take `C[C@]12CC[C@H]3[C@@H](CC[C@]4(O)C[C@@H](O)CC[C@]34C=O)[C@@]1(O)CC[C@@H]2c1ccc(=O)oc1` [CS04, hellebrigenin]: under setting [3], the “AUC(0-t)” value came to 104.246 ± 20.661 ng·h/mL, the Cmax is reported as 13.35 ± 2.243 ng/mL, the “MRT(0-t)” value is reported as 6.478 ± 1.035 h and the Tmax is reported as 1.438 ± 0.657 h. The t1/2 under setting [3] was determined as 4.884 ± 2.116 h.

As for `C[C@]12CC[C@H]3[C@@H](CC[C@@H]4C[C@@H](O)CC[C@@]43C=O)[C@]13O[C@@H]3CC2c1ccc(=O)oc1` (stereo partly drawn) [CS16, resibufagin], the “Detection in rat plasma samples over the sampling period (LC-MS/MS quantitation)” value under setting [1] is “not detected”.

In the case of `C[C@]12CC[C@H](O)C[C@H]1CC[C@@H]1[C@@H]2[C@H](O)C(=O)[C@]2(C)[C@@H](c3ccc(=O)oc3)CC[C@]12O` [CS03, arenobufagin], under setting [3], the “AUC(0-t)” value amounted to 1487.316 ± 407.361 ng·h/mL, the Cmax came to 466.5 ± 116.920 ng/mL, the “MRT(0-t)” value is 3.338 ± 1.011 h and the Tmax was found to be 0.938 ± 0.125 h. The t1/2 under setting [3] was 4.537 ± 2.442 h.

`C[C@]12CC[C@H](O)C[C@H]1CC[C@@H]1[C@@H]2[C@H](O)C[C@]2(C)[C@@H](c3ccc(=O)oc3)CC[C@]12O` [CS36, gamabufotalin]: under setting [2], the exposure AUC(0-t) came out at 223 ± 11.3 ng·h/mL, the peak level (Cmax) was 84.4 ± 4 ng/mL, the MRT last stood at 2.5 ± 0.603 h and the Tmax was 0.812 ± 0.125 h. The same compound gave a half-life under setting [2] of 2.82 ± 1.27 h.

In the case of `C[C@]12CC[C@H](O)C[C@@]1(O)CC[C@@H]1[C@@H]2CC[C@]2(C)[C@@H](c3ccc(=O)oc3)CC[C@]12O` [CS14, telocinobufagin], under setting [2], the AUC(0-t) was found to be 7.22 ± 0.428 ng·h/mL, the highest concentration (Cmax) is 4.84 ± 1.09 ng/mL, the MRT last worked out at 0.932 ± 0.129 h and the time to peak (Tmax) was determined as 0.521 ± 0.315 h. Under setting [2], this compound showed a half-life of 1.88 ± 1.19 h.

On to `C[C@]12CC[C@H](O)C[C@H]1CC[C@@H]1[C@@H]2CC[C@]2(C)[C@@H](c3ccc(=O)oc3)C[C@H]3O[C@]132` [CS22, resibufogenin], for which, under setting [2], the area under the curve AUC(0-t) stood at 4.53 ± 0.701 ng·h/mL, the concentration peaked (Cmax) at 3.79 ± 3.78 ng/mL, the MRT last stood at 0.836 ± 0.141 h and the Tmax turned out to be 0.333 ± 0.204 h. Also, the half-life under setting [2] was 1.2 ± 0.477 h.

On to `CC(=O)O[C@H]1[C@H]2O[C@]23[C@@H]2CC[C@]4(O)C[C@@H](O)CC[C@]4(C=O)[C@H]2CC[C@]3(C)[C@H]1c1ccc(=O)oc1` [CS11, 19-oxocinobufotalin], for which, under setting [3], the exposure AUC(0-t) was found to be 3.669 ± 0.511 ng·h/mL, the highest concentration (Cmax) was determined as 2.752 ± 0.814 ng/mL, the “MRT(0-t)” value is 0.942 ± 0.05 h and the Tmax was determined as 0.562 ± 0.239 h. Besides, the t1/2 under setting [3] was 2.614 ± 2.802 h.

As to `C[C@]12CC[C@H](O)C[C@H]1CC[C@@H]1[C@@H]2CC[C@]2(C)[C@@H](c3ccc(=O)oc3)[C@@H](O)[C@H]3O[C@]132` [CS30, desacetylcinobufagin], under setting [2], the area under the curve AUC(0-t) is 104 ± 6.06 ng·h/mL, the peak level (Cmax) was 24.1 ± 2.27 ng/mL, the mean residence time (MRT last) stood at 4.67 ± 1.01 h and the Tmax was 0.875 ± 0.25 h. This compound also showed a half-life under setting [2] of 10.8 ± 5.24 h.

On to `CC(=O)O[C@H]1[C@H]2O[C@]23[C@@H]2CC[C@]4(O)C[C@@H](O)CC[C@]4(C)[C@H]2CC[C@]3(C)[C@H]1c1ccc(=O)oc1` [CS19, cinobufotalin], for which the “Detection in rat plasma samples over the sampling period (LC-MS/MS quantitation)” value under setting [1] is “not detected”.

For `CC(=O)O[C@H]1[C@H]2O[C@]23[C@@H]2CC[C@@H]4C[C@@H](O)CC[C@]4(C)[C@H]2CC[C@]3(C)[C@H]1c1ccc(=O)oc1` [CS23, cinobufagin], under setting [2], the area under the curve AUC(0-t) came to 5.2 ± 2.83 ng·h/mL, the maximum concentration (Cmax) was 7.29 ± 10.4 ng/mL, the mean residence time MRT last turned out to be 0.913 ± 0.23 h and the Tmax came out at 0.833 ± 0.825 h. For the same compound, the half-life under setting [2] was 1.32 ± 0.526 h.

As to `C[C@]12CC[C@H](O)C[C@H]1CC[C@@H]1[C@@H]2C(=O)[C@H](O)[C@]2(C)[C@@H](c3ccc(=O)oc3)CC[C@]12O` [CS01, pseudobufarenogin], under setting [3], the “AUC(0-t)” value was 276.956 ± 60.642 ng·h/mL, the peak concentration (Cmax) came out at 67.225 ± 14.218 ng/mL, the “MRT(0-t)” value came to 4.614 ± 0.481 h and the time of peak concentration (Tmax) is given as 0.75 ± 0 h. The same compound showed a t1/2 under setting [3] of 3.944 ± 1.276 h.

Consider `CC(=O)O[C@H]1[C@H]2O[C@]23[C@@H]2CC[C@@H]4C[C@@H](O)CC[C@]4(C=O)[C@H]2CC[C@]3(C)[C@H]1c1ccc(=O)oc1` [CS17, 19-oxocinobufagin], for which the “Detection in rat plasma samples over the sampling period (LC-MS/MS quantitation)” value under setting [1] was “not detected”.
